This series in a line: Toxicity liver stage against HepG2, at 10uM. The class given is cell-based. Further details: test concentration 10 uM, cell line HepG2-A16-CD81EGFP. The settings on record: human, HepG2-A16-CD81EGFP cells; read-out: INHIBITION
Summed up:
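Uninfected HepG2-A16-CD81EGFP cells, 3 × 10^3 per well, 1536-well, plated on prespotted compound at 10 μM final, parasite-free screening media added to match infected plates; puromycin 10 μM positive, DMSO 0.5% negative; run in parallel with 48 h PbLuc assay at 37 °C, 5% CO2; viability by CellTiter-Glo luminescence, normalized to controls.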

Regarding `Cc1ccc(S(C)(=O)=O)cc1C(=O)NS(=O)(=O)c1ccc(Cl)cc1`, the cytotoxicity at 10 µM was -13.5%.
The value for `Cc1nc(-c2nnc[nH]2)sc1C(=O)N1CCCC1c1cccs1` (stereo not given) was 11.1%.
Turning to `CSCC[C@@H](CO)n1ccnc1-c1nccn1C`, the cytotoxicity at 10 µM is -2.84%.
`O=C(C1CC=CC1)N1CC[C@@H](O)[C@H]1Cc1cccnc1`: the cytotoxicity at 10 µM is -99.4%.
Take `CCN1CCN(C(=O)NCCOc2ccc3c(c2)OCO3)CC1`: the cytotoxicity at 10 µM was -4.59%.
The value for `Cn1cc(CN2C[C@@H]3CN(Cc4ccoc4)CCO[C@@H]3C2)cn1` was 6.97%; that for `O=C1N(c2ccccc2)C[C@H]2CN(C3CCC3)CCN12` was 6.09%; that for `COCCC(=O)NCCCOC1CCCc2ccccc21` (stereo not given) was -6.87%.
The value for `CC(C)c1ccc(CS(=O)(=O)Cc2nc(N)nc(N(C)C)n2)cc1` was 7.34%; that for `CCN(CC)C(=O)c1ccn(COc2cccc(Cl)c2Cl)n1` was 49.4%; that for `Cc1cc(C(=O)N(C)CC(F)(F)C(F)(F)F)ccc1-n1cncn1` was 1.64%.
Turning to `Cc1ncsc1C(=O)NCC1SCCc2ccccc21` (stereo not given), the cytotoxicity at 10 µM is -8.21%.
On to `Cn1cnnc1C1CCCN(C(=O)NCCc2ccccn2)C1` (stereo not given), for which the cytotoxicity at 10 µM was -21.5%.
The value for `COCCN(CCc1ccccc1)Cc1nc2c(cnn2C)c(=O)[nH]1` was -7.57%.
`Cc1nc(CCN2CCCCC2)n(-c2ccc(F)cc2)n1`: the cytotoxicity at 10 µM was -2.23%.
The value for `Cn1cccc1C(=O)NC[C@H]1C[C@@H]2CN(C(=O)c3ccno3)C[C@H]2O1` was 0.903%.
Take `Cc1cc(C(=O)N2CCCC(c3nncn3C)C2)no1` (stereo not given): the cytotoxicity at 10 µM stood at 0.541%.
Turning to `CC(C)(CO)Nc1c(NCc2ccncc2)c(=O)c1=O`, the cytotoxicity at 10 µM is -3.97%.
The value for `C1CCC(CNC2CCCN(Cc3noc(C4CC4)n3)C2)C1` (stereo not given) was -2.34%; that for `O=C(C1CCOCC1)N1CC[C@@H](O)[C@@H]1Cc1ccccc1` was 0.375%; that for `CO[C@H]1CCN(C2CCC2)[C@@H]2CN(Cc3ccncc3)C[C@H]12` was 8.13%.
The value for `CN(C)CC(=O)N1CC[C@H]2OCC[C@@]2(COCC2CC2)C1` was 0.165%.
The value for `COc1nc(C)cc(C)c1CNC(=O)N(C)Cc1cnn(C)c1` was -4.64%; that for `COc1cc(C2CC(=O)Nc3c2nc2n3CCCC2)cc2c1OCO2` (stereo not given) was -6.67%; that for `O=S(=O)(NCC1CCN(c2cnccn2)CC1)c1cccs1` was 6.28%.
For `Cc1nnc2n1CCN(Cc1nc3c(F)cccc3[nH]1)C2`, the cytotoxicity at 10 µM is -2.3%.
Turning to `O=C(CC1[C@H]2CN(Cc3ccncc3)C[C@@H]12)N1CCCC1` (stereo not given in full), the cytotoxicity at 10 µM amounted to 2.58%.
For the compound `O=C(O)c1ccc(F)c(S(=O)(=O)Nc2ccc(-n3cccn3)c(Cl)c2)c1`, the cytotoxicity at 10 µM worked out at 2.24%.
For `CC(C)S(=O)(=O)N1C[C@H]2OC(=O)N(CCc3cccc(Cl)c3)[C@H]2C1`, the cytotoxicity at 10 µM amounted to 0.642%.
For the compound `Cc1cc(NC(=O)CN2CCc3nn(C)c(=O)cc3C2)on1`, the cytotoxicity at 10 µM was -1.45%.
For the compound `CC(=O)NC1CCN(c2ncnc3c2c(C)nn3C)C1` (stereo not given), the cytotoxicity at 10 µM is -2.78%.
The value for `CC(C)c1cc(C(=O)N(C)C(C)c2nccs2)no1` (stereo not given) was -9.15%.
Consider `CC(C)(N)c1cn(C2CCN(c3ncccc3Cl)CC2)nn1`, for which the cytotoxicity at 10 µM was -48%.
The value for `N#Cc1cccnc1NCCNC(=O)N1CCCC(N2CCCC2)C1` (stereo not given) was 7.61%; that for `CCS(=O)(=O)N(C)C1CCN(C(=O)c2ccc(Cl)cc2)CC1` was -5.87%.
Turning to `CN(C)CCN(Cc1ccccc1)C(=O)C1=NNC(=O)CC1`, the cytotoxicity at 10 µM was -6.49%.
Turning to `Cc1cccc(C(C(=O)N(C)Cc2ccco2)N(C)C)c1` (stereo not given), the cytotoxicity at 10 µM was determined as 3.15%.
The value for `CN(C)C(=O)N1C[C@@H]2CC[C@H]1CN(C1Cc3ccccc3C1)C2` was -0.581%; that for `O=C(c1cc[nH]n1)N1CC[C@@H]2CN(Cc3ccccc3)S(=O)(=O)[C@@H]2CC1` was 4.35%; that for `CCC(NC(=O)c1cc(CC(C)C)nn1C)c1cc(C)ccn1` (stereo not given) was -138%.
The value for `Cc1nn(C)c(N(C)C)c1CNC(C)COc1ccc(F)cc1F` (stereo not given) was -9.78%; that for `O=C(CC1NC(N2CCc3ccccc3C2)=NC1=O)Nc1ccccc1` (stereo not given) was 2.96%; that for `O=C(N[C@@H]1CCN(C(=O)c2cc[nH]c2)C[C@H]1O)c1ccccn1` was 5.89%.
The value for `c1ccc2oc(CCCN3CCOC(Cn4cncn4)C3)nc2c1` (stereo not given) was 1.52%; that for `COc1cc(C#N)ccc1OCC(=O)N(C1CC1)C(C)c1ccco1` (stereo not given) was 1.18%.
With `CCN1CCOC(CNCc2ccccc2OCc2ccncc2)C1` (stereo not given), the cytotoxicity at 10 µM is -8.57%.
The value for `CC(c1nc(C(C)(C)C)no1)N1CCC(N2CCCC2)CC1` (stereo not given) was 3.63%; that for `CN(Cc1n[nH]c2c1CCCC2)C(=O)c1cccc(CCC(C)(C)O)c1` was -3.87%; that for `COc1ccc(CC(=O)N(C)Cc2nnc3ccccn23)cc1` was 5.44%.
The value for `CC(c1ncc(-c2ccccc2)o1)N1CCN(C(=O)C(C)(C)C)CC1` (stereo not given) was 17.4%; that for `Cc1cc(C)nc(N2CCC(C(=O)Nc3n[nH]c(C)n3)CC2)n1` was 8.78%.
As to `CCc1ccc(C(=O)N2CCN(c3nc(C)cc(OC)n3)CC2)o1`, the cytotoxicity at 10 µM is -18.7%.
As for `C[C@H]1C[C@H]2CN(C(=O)CC3CC3)CC[C@H]2O1`, the cytotoxicity at 10 µM is -67.8%.
Take `O=C(c1ccc2c(c1)OCCCO2)N1CCCC(n2ccnc2)C1` (stereo not given): the cytotoxicity at 10 µM worked out at 0.893%.
The value for `CCN(CC)C(=O)CCNc1cncc(-n2nc(C)cc2C)n1` was 2.41%; that for `COC(=O)c1ncccc1N1CCCC1` was -3.1%.
On to `Nc1c(C(=O)C2CCCN(C(=O)C3CC3)C2)cnn1-c1ccc(F)cc1` (stereo not given), for which the cytotoxicity at 10 µM came to 6.12%.
The value for `COc1cc2[nH]c(=O)c(CN3CCC[C@H]3CO)cc2c(OC)c1OC` was -10.7%.
Take `Cn1nnc2c1C(COCC1CC1)CN(C(=O)Cc1ccccn1)C2` (stereo not given): the cytotoxicity at 10 µM is 13.5%.
Take `CN(Cc1ccoc1)C(=O)C1CCN(C(=O)C2CCCC2)CC1`: the cytotoxicity at 10 µM was -7.77%.
Regarding `Cc1nc(C)n(CC2CCCCN2CCCS(N)(=O)=O)n1` (stereo not given), the cytotoxicity at 10 µM was -3.73%.
On to `CN1CCOC(C(=O)Nc2ccc3c(c2)nc(C2CC2)n3C)C1` (stereo not given), for which the cytotoxicity at 10 µM is -5.5%.
In the case of `Cc1ccc(CS(=O)(=O)NCc2ccco2)cc1`, the cytotoxicity at 10 µM is -2.11%.
The value for `CCn1nc(C)c(CCNC(=O)C2CCCN(C3CCCC3)C2)c1C` (stereo not given) was -9.34%; that for `OC(CNC1CCOCC1)c1cccc(OCc2ccccc2)c1` (stereo not given) was -10.3%; that for `Cc1nc(-c2nnc[nH]2)sc1C(=O)N1CCCC(C(F)(F)F)C1` (stereo not given) was 7.59%.
Consider `Cc1cc(NC(=O)N2CCOCC2)nn1-c1cccc(Cl)c1`, for which the cytotoxicity at 10 µM is -1.57%.
For `CCC(C)(C)n1nnnc1C(c1cccs1)N1CCCCC1` (stereo not given), the cytotoxicity at 10 µM was determined as 2.09%.
Take `Cc1ccc(S(=O)(=O)N2CSCC2C(=O)NCC(F)(F)F)cc1C` (stereo not given): the cytotoxicity at 10 µM was -0.855%.
The value for `CN(C)c1cc(CNC(=O)c2ccccc2Cl)ccn1` was -8.28%.

Source of the values: ChEMBL document CHEMBL4513216, “Probing the Open Global Health Chemical Diversity Library for Multistage-Active Starting Points for Next-Generation Antimalarials” (ACS Infect Dis, 2020).
